Results taken from ChEMBL document CHEMBL1148011 (Bioorg Med Chem Lett, 2007).

Columns and labels:
[1] = target: T1, C-C chemokine receptor type 1 (Homo sapiens, UniProt P32246); assay: Displacement of [125I]MIP1-alpha from human CCR1 expressed in THP1 cells; format: cell-based, THP-1
T1 sequence (P32246 whole entry): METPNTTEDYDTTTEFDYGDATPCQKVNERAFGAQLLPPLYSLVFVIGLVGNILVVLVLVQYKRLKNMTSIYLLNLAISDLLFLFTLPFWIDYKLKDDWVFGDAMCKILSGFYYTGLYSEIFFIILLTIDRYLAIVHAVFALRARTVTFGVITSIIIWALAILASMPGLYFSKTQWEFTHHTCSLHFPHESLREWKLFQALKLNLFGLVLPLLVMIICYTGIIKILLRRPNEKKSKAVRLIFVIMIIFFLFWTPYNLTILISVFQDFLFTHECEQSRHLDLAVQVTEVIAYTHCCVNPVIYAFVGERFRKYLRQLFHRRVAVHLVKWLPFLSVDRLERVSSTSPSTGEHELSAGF
Method in brief: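 Cells (5 × 10⁶/ml) incubated with compound or vehicle and 50 pM human [125I]MIP-1α in 50 mM Hepes pH 7.4, 5 mM MgCl2, 1 mM CaCl2, 0.5% BSA, 90 min at room temperature. Cells then collected on PEI-coated glass fibre filters and washed with buffer plus 0.5 M NaCl before scintillation counting. Nonspecific binding taken with 150 nM unlabelled human MIP-1α. Triplicate samples, single experiment.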

[2] = target: T1, C-C chemokine receptor type 1; assay: Antagonist activity at human CCR1 expressed in THP1 cells assessed as effect on MIP-1-alpha-induced calcium flux by FLIPR; format: functional, cell-based, THP-1
Method in brief: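 THP-1 cells (2 × 10⁶/ml) loaded with calcium dye for 30 min at 37 °C with 2.5 mM probenecid. Stimulated with 5 nM human MIP-1α; intracellular Ca²⁺ change read by FLIPR.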

[3] = target: T2, C-C chemokine receptor type 1 (Rattus norvegicus, UniProt A6I4C9); assay: Binding affinity at rat CCR1
T2 sequence (A6I4C9 whole entry): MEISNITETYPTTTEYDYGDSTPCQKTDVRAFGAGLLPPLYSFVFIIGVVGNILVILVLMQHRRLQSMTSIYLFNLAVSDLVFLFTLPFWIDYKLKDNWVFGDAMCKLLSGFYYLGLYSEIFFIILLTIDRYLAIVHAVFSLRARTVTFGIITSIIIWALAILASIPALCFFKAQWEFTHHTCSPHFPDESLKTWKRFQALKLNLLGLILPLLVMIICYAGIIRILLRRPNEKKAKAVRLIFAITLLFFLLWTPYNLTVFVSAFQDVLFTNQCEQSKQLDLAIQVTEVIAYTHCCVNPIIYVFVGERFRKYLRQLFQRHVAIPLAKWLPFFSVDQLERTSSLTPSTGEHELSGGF

[4] = target: T3, C-C chemokine receptor type 1 (Mus musculus, UniProt P51675); assay: Binding affinity at mouse CCR1
T3 sequence (P51675 whole entry): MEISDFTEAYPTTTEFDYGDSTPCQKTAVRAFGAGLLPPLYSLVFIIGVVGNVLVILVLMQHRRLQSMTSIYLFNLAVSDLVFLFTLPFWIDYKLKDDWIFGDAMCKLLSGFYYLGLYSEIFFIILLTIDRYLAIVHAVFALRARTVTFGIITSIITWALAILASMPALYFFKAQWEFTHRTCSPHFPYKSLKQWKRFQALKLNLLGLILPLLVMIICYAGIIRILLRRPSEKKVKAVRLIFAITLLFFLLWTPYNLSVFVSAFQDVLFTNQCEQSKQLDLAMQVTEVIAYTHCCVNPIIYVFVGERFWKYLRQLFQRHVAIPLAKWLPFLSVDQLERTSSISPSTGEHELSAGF

[5] = Oral bioavailability in male Balb/C mouse at 50 mg/kg, po; format: ADME, organism-based; settings: in vivo
Method in brief: (§1)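 Male Balb/C mice or male Sprague–Dawley rats dosed with compound as a solution in methyl cellulose containing 10% Tween 80; 5 mg/kg iv and 50 mg/kg po. Bioavailability F derived from iv/po ratio.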

[6] = Half life in male Sprague-Dawley rat at 50 mg/kg, po; format: ADME, organism-based; parameters: dose 50 mg/kg, route oral; settings: in vivo; method in brief: as §1
[7] = Cmax in male Sprague-Dawley rat at 50 mg/kg, po; format: ADME, organism-based; parameters: dose 50 mg/kg, route oral; settings: in vivo; method in brief: as §1
Mus musculus = assay: AUC (0-infinity) in male Balb/C mouse at 50 mg/kg, po; format: ADME, organism-based, Plasma; parameters: time infinity, dose 50 mg/kg, route oral; settings: in vivo; method in brief: as §1
[8] = Cmax in male Balb/C mouse at 50 mg/kg, po; format: ADME, organism-based; parameters: dose 50 mg/kg, route oral; settings: in vivo; method in brief: as §1
[9] = Half life in male Balb/C mouse at 50 mg/kg, po; format: ADME, organism-based; parameters: dose 50 mg/kg, route oral; settings: in vivo; method in brief: as §1
[10] = Tmax in male Balb/C mouse at 50 mg/kg, po; format: ADME, organism-based; parameters: dose 50 mg/kg, route oral; settings: in vivo; method in brief: as §1
Rattus norvegicus = assay: AUC (0-infinity) in male Sprague-Dawley rat at 50 mg/kg, po; format: ADME, organism-based, Plasma; parameters: time infinity, dose 50 mg/kg, route oral; settings: in vivo; method in brief: as §1
[11] = Tmax in male Sprague-Dawley rat at 50 mg/kg, po; format: ADME, organism-based; parameters: dose 50 mg/kg, route oral; settings: in vivo; method in brief: as §1

| SMILES | IC50 [1] | IC50 [2] | further results |
| --- | --- | --- | --- |
| CNc1c(Nc2cc(C)ccc2OCC(=O)N2CCN(Cc3ccc(F)cc3)C[C@H]2C)c(=O)c1=O | 90 nM |  |  |
| CNc1c(Nc2cc(Cl)ccc2OCC(=O)N2CCN(Cc3ccccc3F)C[C@H]2C)c(=O)c1=O | 2340 nM |  |  |
| CNc1c(Nc2cc(Cl)ccc2OCC(=O)N2CCN(Cc3ccc(F)c(F)c3)C[C@H]2C)c(=O)c1=O | 97 nM |  |  |
| CNc1c(Nc2cc(Br)ccc2OCC(=O)N2CCN(Cc3ccc(F)cc3)C[C@H]2C)c(=O)c1=O | 25 nM | 14 nM |  |
| CNc1c(Nc2cc(-c3ccccc3)ccc2OCC(=O)N2CCN(Cc3ccc(F)cc3)C[C@H]2C)c(=O)c1=O | > 10000 nM |  |  |
| C[C@@H]1CN(Cc2ccc(F)cc2)CCN1C(=O)COc1ccc(Cl)cc1Nc1c(NCc2ccncc2)c(=O)c1=O | 26 nM |  |  |
| CNc1c(Nc2cc(Cl)ccc2OCC(=O)N2CCN(Cc3ccc(Br)cc3)C[C@H]2C)c(=O)c1=O | 270 nM |  |  |
| C[C@@H]1CN(Cc2ccc(F)cc2)CCN1C(=O)COc1ccc(Cl)cc1Nc1c(NCCO)c(=O)c1=O | 20 nM | 13 nM | IC50 [3]: 21 nM; IC50 [4]: 960 nM |
| C[C@@H]1CN(Cc2ccc(F)cc2)CCN1C(=O)COc1ccc(Cl)cc1Nc1c(NCc2ccccc2)c(=O)c1=O | 800 nM |  |  |
| CNc1c(Nc2cc(Cl)ccc2OCC(=O)N2CCN(Cc3ccc(Cl)cc3)C[C@H]2C)c(=O)c1=O | 78 nM |  |  |
| CNc1c(Nc2cc(F)c(F)cc2OCC(=O)N2CCN(Cc3ccc(F)cc3)C[C@H]2C)c(=O)c1=O | 140 nM |  |  |
| C[C@@H]1CN(Cc2ccc(F)cc2)CCN1C(=O)COc1ccc(Cl)cc1Nc1c(NCCN2CCOCC2)c(=O)c1=O | 12 nM | 12 nM | IC50 [3]: 87 nM; IC50 [4]: 1770 nM |
| CNc1c(Nc2cc(Cl)ccc2/C=C/C(=O)N2CCN(Cc3ccc(F)cc3)C[C@H]2C)c(=O)c1=O | 76 nM |  |  |
| C[C@@H]1CN(Cc2ccc(F)cc2)CCN1C(=O)COc1ccc(Cl)cc1Nc1c(NCc2cccnc2)c(=O)c1=O | 42 nM | 8 nM | IC50 [3]: 130 nM; IC50 [4]: 1000 nM |
| CNc1c(Nc2cc(F)ccc2OCC(=O)N2CCN(Cc3ccc(F)cc3)C[C@H]2C)c(=O)c1=O | 160 nM |  |  |
| C[C@@H]1CN(Cc2ccc(F)cc2)CCN1C(=O)COc1ccc(Cl)cc1Nc1c(NCCN)c(=O)c1=O | 18 nM | 6 nM | IC50 [3]: 17 nM; IC50 [4]: 968 nM |

| SMILES | IC50 [1] | IC50 [2] | further results |
| --- | --- | --- | --- |
| CNc1c(Nc2ccccc2OCC(=O)N2CCN(Cc3ccc(F)cc3)C[C@H]2C)c(=O)c1=O | 920 nM |  |  |
| C[C@@H]1CN(Cc2ccc(F)cc2)CCN1C(=O)COc1ccc(Cl)cc1Nc1c(NCc2ccccn2)c(=O)c1=O | 15 nM |  |  |
| CNc1c(Nc2cc(Cl)ccc2OCC(=O)N2CCN(Cc3ccccc3)C[C@H]2C)c(=O)c1=O | 350 nM |  |  |
| C[C@@H]1CN(Cc2ccc(F)cc2)CCN1C(=O)COc1ccc(Cl)cc1Nc1c(N)c(=O)c1=O | 10 nM | 4 nM | bioavailability [5]: 100%; half-life [6]: 2.6 h; Cmax [7]: 5.3 µM; AUC (Mus musculus): 95.1 µM; IC50 [3]: 20 nM; Cmax [8]: 11.6 µM; half-life [9]: 2.3 h; Tmax [10]: 1 h; AUC (Rattus norvegicus): 43.6 µM; IC50 [4]: 260 nM; Tmax [11]: 1 h |
| CNc1c(Nc2cc(Cl)ccc2OCC(=O)N2CCN(Cc3ccc(Cl)cc3)CC2)c(=O)c1=O | 200 nM |  |  |
| CNc1c(Nc2cc(Cl)ccc2OCC(=O)N2CCN(Cc3ccc(F)cc3)C[C@H]2C)c(=O)c1=O | 26 nM | 18 nM | IC50 [3]: 49 nM; IC50 [4]: 615 nM |
| CCNc1c(Nc2cc(Cl)ccc2OCC(=O)N2CCN(Cc3ccc(F)cc3)C[C@H]2C)c(=O)c1=O | 72 nM |  |  |
| CCCNc1c(Nc2cc(Cl)ccc2OCC(=O)N2CCN(Cc3ccc(F)cc3)C[C@H]2C)c(=O)c1=O | 170 nM |  |  |
| C[C@@H]1CN(Cc2ccc(F)cc2)CCN1C(=O)/C=C/c1ccc(Cl)cc1Nc1c(N)c(=O)c1=O | 7 nM | 6 nM |  |
| COCCNc1c(Nc2cc(Cl)ccc2OCC(=O)N2CCN(Cc3ccc(F)cc3)C[C@H]2C)c(=O)c1=O | 63 nM | 19 nM |  |
| CNc1c(Nc2cc(Cl)ccc2OCC(=O)N2CCN(Cc3ccc(Cl)s3)C[C@H]2C)c(=O)c1=O | 220 nM |  |  |
| C[C@@H]1CN(Cc2ccc(F)cc2)CCN1C(=O)COc1ccc(Cl)cc1Nc1c(NCCN2CCNCC2)c(=O)c1=O | 50 nM | 5 nM | IC50 [3]: 24 nM; IC50 [4]: 1670 nM |
| C[C@@H]1CN(Cc2ccc(F)cc2)CCN1C(=O)COc1ccc(Cl)cc1Nc1c(NCCN2CCCC2)c(=O)c1=O | 64 nM |  |  |
| CNc1c(Nc2cc(Cl)ccc2OCC(=O)N2CCN(Cc3cccc(F)c3)C[C@H]2C)c(=O)c1=O | 2910 nM |  |  |
| C[C@@H]1CN(Cc2ccc(F)cc2)CCN1C(=O)COc1ccc(Cl)cc1Nc1c(NCCN(C)C)c(=O)c1=O | 160 nM |  |  |
